Experimental data from ChEMBL document CHEMBL3244174, “Synthesis and biological activity of some new furan quaternary salts” (J Med Chem, 1977).

How the values were obtained:
Candida albicans = assay: Antifungal activity against Candida albicans SKF 2270 assessed as growth inhibition by agar dilution method; assay type: functional
Cryptococcus neoformans = assay: Antifungal activity against Cryptococcus neoformans 103 assessed as growth inhibition by agar dilution method; assay type: functional
[1] = test system: Trichophyton mentagrophytes; assay: Antifungal activity against Trichophyton mentagrophytes A-280 USPHS assessed as growth inhibition by agar dilution method; assay type: functional
Trichophyton rubrum = assay: Antifungal activity against Trichophyton rubrum 252 CSTM assessed as growth inhibition by agar dilution method; assay type: functional
Microsporum canis = assay: Antifungal activity against Microsporum canis VM-200 USPHS assessed as growth inhibition by agar dilution method; assay type: functional
Nannizzia gypsea = assay: Antifungal activity against Microsporum gypseum 153 CSTM assessed as growth inhibition by agar dilution method; assay type: functional
Histoplasma capsulatum = assay: Antifungal activity against Histoplasma capsulatum RNSH Hi-70 1/2 assessed as growth inhibition by agar dilution method; assay type: functional
Staphylococcus aureus = assay: Antibacterial activity against Staphylococcus aureus ATCC 6538 assessed as growth inhibition after 24 hrs by dilution tube method; assay type: functional; details: ATCC 6538, 24 h
Method in brief: (§1)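 Broth tube dilution in Tryptone Soya Broth, duplicate tubes at each concentration. MIC (μg/ml) was the highest dilution preventing visible growth. Nitrofurantoin run under the same conditions.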

Enterococcus faecalis = assay: Antibacterial activity against Streptococcus faecalis ATCC 10541 assessed as growth inhibition after 24 hrs by dilution tube method; assay type: functional; details: ATCC 10541, 24 h; method in brief: as §1
Pseudomonas aeruginosa = assay: Antibacterial activity against Pseudomonas aeruginosa ATCC 10145 assessed as growth inhibition after 24 hrs by dilution tube method; assay type: functional; details: ATCC 10145, 24 h; method in brief: as §1
Klebsiella pneumoniae = assay: Antibacterial activity against Klebsiella pneumoniae ATCC 10031 assessed as growth inhibition after 24 hrs by dilution tube method; assay type: functional; details: ATCC 10031, 24 h; method in brief: as §1
Salmonella typhi = assay: Antibacterial activity against Salmonella typhi 115 assessed as growth inhibition after 24 hrs by dilution tube method; assay type: functional, Salmonella enterica subsp. enterica serovar Typhi; details: Salmonella enterica, 115, 24 h
Method in brief: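 Dilution tube method in Tryptone Soya Broth; MIC (μg/ml) taken as highest dilution preventing visible growth; duplicates at every concentration; nitrofurantoin reference run under same conditions.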

[2] = test system: Agrobacterium tumefaciens; assay: Antibacterial activity against Agrobacterium tumefaciens NRRL B-36 assessed as growth inhibition after 24 hrs by dilution tube method; assay type: functional; details: NRRL B-36, 24 h; method in brief: as §1
Escherichia coli = assay: Antibacterial activity against Escherichia coli 114 assessed as growth inhibition after 24 hrs by dilution tube method; assay type: functional; details: Escherichia coli, 114, 24 h; method in brief: as §1
[3] = test system: Mycobacterium tuberculosis; assay: Antibacterial activity against Mycobacterium tuberculosis H37Rv assessed as growth inhibition by serial dilution method; assay type: functional
Method in brief: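 M. tuberculosis H37Rv maintained on Lowenstein–Jensen medium; tested in Youman's medium by serial dilution.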

SMILES	MIC (Candida albicans)	MIC (Cryptococcus neoformans)	MIC [1]	MIC (Trichophyton rubrum)	MIC (Microsporum canis)	MIC (Nannizzia gypsea)	MIC (Histoplasma capsulatum)	MIC (Staphylococcus aureus)	MIC (Enterococcus faecalis)	MIC (Pseudomonas aeruginosa)	MIC (Klebsiella pneumoniae)	MIC (Salmonella typhi)	MIC [2]	MIC (Escherichia coli)	MIC [3]
C[N+](C)(CCOc1ccc(Cl)cc1Cl)Cc1ccc([N+](=O)[O-])o1.[Br-]	> 200 µg/mL	> 200 µg/mL	> 200 µg/mL	> 200 µg/mL	> 200 µg/mL	> 200 µg/mL	> 200 µg/mL	200 µg/mL	> 200 µg/mL	100 µg/mL	100 µg/mL	> 200 µg/mL	> 200 µg/mL	> 200 µg/mL	> 200 µg/mL
Cc1cc(OCCCCCCCCCCCC[N+](C)(C)Cc2ccc([N+](=O)[O-])o2)c(C(C)C)cc1Cl.Cc1ccc(S(=O)(=O)[O-])cc1	> 200 µg/mL	100 µg/mL	> 200 µg/mL	> 200 µg/mL	> 200 µg/mL	> 200 µg/mL	> 200 µg/mL	200 µg/mL	200 µg/mL	50 µg/mL	200 µg/mL	> 200 µg/mL	> 200 µg/mL	> 200 µg/mL	100 µg/mL
C[N+](C)(CCCOc1c(Br)cc(Br)cc1Br)Cc1ccc(Br)o1.[Br-]	> 200 µg/mL	50 µg/mL	> 200 µg/mL	> 200 µg/mL	> 200 µg/mL	> 200 µg/mL	> 200 µg/mL	10 µg/mL	25 µg/mL	4 µg/mL	7.5 µg/mL	100 µg/mL	50 µg/mL	> 200 µg/mL	10 µg/mL
C[N+](C)(CCCCCOc1c(Br)cc(Br)cc1Br)Cc1ccc([N+](=O)[O-])o1.[Br-]	> 200 µg/mL	25 µg/mL	> 200 µg/mL	> 200 µg/mL	> 200 µg/mL	> 200 µg/mL	> 200 µg/mL	25 µg/mL	25 µg/mL	7.5 µg/mL	5 µg/mL	> 200 µg/mL	25 µg/mL	> 200 µg/mL	7.5 µg/mL
C[N+](C)(CCCCOc1c(Br)cc(Br)cc1Br)Cc1ccc([N+](=O)[O-])o1.[Br-]	> 200 µg/mL	50 µg/mL	> 200 µg/mL	> 200 µg/mL	> 200 µg/mL	> 200 µg/mL	50 µg/mL	25 µg/mL	50 µg/mL	8 µg/mL	10 µg/mL	> 200 µg/mL	50 µg/mL	> 200 µg/mL	25 µg/mL
Cc1cc(OCCCCCC[N+](C)(C)Cc2ccc(Br)o2)c(C(C)C)cc1Cl.Cc1ccc(S(=O)(=O)[O-])cc1	> 200 µg/mL	100 µg/mL	200 µg/mL	200 µg/mL	100 µg/mL	200 µg/mL	> 200 µg/mL	50 µg/mL	50 µg/mL	10 µg/mL	25 µg/mL	> 200 µg/mL	100 µg/mL	> 200 µg/mL	10 µg/mL
Cc1cc(OCCCC[N+](C)(C)Cc2ccco2)c(C(C)C)cc1Cl.[Br-]	100 µg/mL	25 µg/mL	> 200 µg/mL	> 200 µg/mL	> 200 µg/mL	> 200 µg/mL	> 200 µg/mL	25 µg/mL	25 µg/mL	7.5 µg/mL	10 µg/mL	> 200 µg/mL	25 µg/mL	> 200 µg/mL	10 µg/mL
C[N+](C)(CCCCCOc1c(Br)cc(Br)cc1Br)Cc1ccco1.[Br-]	100 µg/mL	25 µg/mL	100 µg/mL	> 200 µg/mL	100 µg/mL	100 µg/mL	50 µg/mL	25 µg/mL	50 µg/mL	25 µg/mL	25 µg/mL	> 200 µg/mL	100 µg/mL	> 200 µg/mL	25 µg/mL
Cc1cc(OCCCCCCCCCCCC[N+](C)(C)Cc2ccc(Br)o2)c(C(C)C)cc1Cl.Cc1ccc(S(=O)(=O)[O-])cc1	> 200 µg/mL	> 200 µg/mL	> 200 µg/mL	> 200 µg/mL	> 200 µg/mL	> 200 µg/mL	> 200 µg/mL	200 µg/mL	> 200 µg/mL	50 µg/mL	200 µg/mL	> 200 µg/mL	> 200 µg/mL	> 200 µg/mL	200 µg/mL
Cc1ccc(C[N+](C)(C)CCOc2c(Br)cc(Br)cc2Br)o1.[Br-]	> 200 µg/mL	50 µg/mL	> 200 µg/mL	> 200 µg/mL	> 200 µg/mL	> 200 µg/mL	> 200 µg/mL	50 µg/mL	50 µg/mL	25 µg/mL	50 µg/mL	> 200 µg/mL	100 µg/mL	> 200 µg/mL	25 µg/mL
C[N+](C)(CCCOc1c(Br)cc(Br)cc1Br)Cc1ccc([N+](=O)[O-])o1.[Br-]	> 200 µg/mL	200 µg/mL	> 200 µg/mL	> 200 µg/mL	> 200 µg/mL	> 200 µg/mL	200 µg/mL	50 µg/mL	200 µg/mL	25 µg/mL	25 µg/mL	> 200 µg/mL	100 µg/mL	> 200 µg/mL	50 µg/mL
C[N+](C)(CCCCCCCOc1c(Br)cc(Br)cc1Br)Cc1ccc([N+](=O)[O-])o1.[Br-]	> 200 µg/mL	5 µg/mL	> 200 µg/mL	> 200 µg/mL	> 200 µg/mL	> 200 µg/mL	> 200 µg/mL	7.5 µg/mL	7.5 µg/mL	3 µg/mL	5 µg/mL	> 200 µg/mL	25 µg/mL	> 200 µg/mL	10 µg/mL
Cc1cc(OCC[N+](C)(C)Cc2ccc([N+](=O)[O-])o2)c(C(C)C)cc1Cl.Cc1ccc(S(=O)(=O)[O-])cc1	> 200 µg/mL	100 µg/mL	> 200 µg/mL	> 200 µg/mL	> 200 µg/mL	> 200 µg/mL	> 200 µg/mL	100 µg/mL	200 µg/mL	25 µg/mL	25 µg/mL	> 200 µg/mL	100 µg/mL	> 200 µg/mL	50 µg/mL
